In ChEMBL document CHEMBL5380838, “Novel Aryl Sulfonamide Derivatives as NLRP3 Inflammasome Inhibitors for the Potential Treatment of Cancer” (J Med Chem, 2023):
Active and inactive are the calls of the source. The rule behind the calls is not given here.

Tests used:
THP-1 [1] = experiment: Cytotoxicity against human THP-1 cells assessed as reduction in cell viability at 1 uM measured after 48 hrs by RealTime-Glo MT assay; assay type: toxicity, cell-based; settings: thp-1, 48 h
How it was run: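 THP-1 cells (10 × 10^4/well) treated with inhibitors at 1 µM and kept 48 h; RealTime-Glo reagent added, luminescence read every 12 h as a proxy for metabolically active cells; means of RLU ± SEM.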

THP-1 [2] = experiment: Suppression of NLRP3 expression in LPS-treated human THP-1 cells at 1 to 1000 nM incubated for 30 mins followed by ATP stimulation for 1 hr […]; assay type: functional, cell-based; settings: dose 1-1000 nM, time 90.0 min
THP-1 [3] = experiment: Suppression of pro-IL-1beta expression in LPS-treated human THP-1 cells at 1 to 1000 nM incubated for 30 mins followed by ATP stimulation for 1 hr […]; assay type: functional, cell-based; settings: dose 1-1000 nM, time 90.0 min
THP-1 [4] = experiment: Suppression of caspase-1 p10 expression in LPS-treated human THP-1 cells at 1 to 1000 nM incubated for 30 mins followed by ATP stimulation for 1 hr […]; assay type: functional, cell-based; settings: dose 1-1000 nM, time 90.0 min
THP-1 [5] = experiment: Suppression of IL-1beta processing in LPS-treated human THP-1 cells at 1 to 1000 nM incubated for 30 mins followed by ATP stimulation for 1 hr by ELISA method; assay type: functional, cell-based; settings: dose 1-1000 nM, time 90.0 min
BMDM [6] = experiment: Effect on AIM2 inflammasome activation in LPS-treated mouse BMDM cells assessed as IL-1beta release at 1 uM incubated for 30 mins followed by Poly (dA:dT) stimulation for 4 hrs by ELISA method; assay type: functional, cell-based; settings: time 270.0 min
How it was run: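 BMDMs primed with LPS 100 ng/mL for 3 h, then compound 1 µM in serum-free medium for 30 min, then poly(dA:dT) 1 µg/mL transfected with lipofectamine 2000 for 4 h; supernatant mouse IL-1β by ELISA.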

BMDM [7] = experiment: Effect on NLRP3-ASC interaction in LPS-treated mouse BMDM cells at 1 uM incubated for 30 mins followed by ATP stimulation for 1 hr by co-immunoprecipitation based Western blot analysis; assay type: functional, cell-based; settings: time 90.0 min
How it was run: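 BMDMs (1 × 10^7) primed with LPS 2 h, treated 1 µM compound 30 min, then ATP 1 h; lysed in HEPES/NaCl/glycerol/EDTA/0.5% Triton buffer with protease/phosphatase inhibitors; NLRP3–ASC co-immunoprecipitation, bait eluted in Laemmli buffer, western blot; representative of three independent experiments.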

Mus musculus [8] = experiment: Antiinflammatory activity in LPS-induced C57BL/6 mouse assessed as reduction in IL-1beta production in peritoneal exudate at 25 mg/kg, ip pretreated for 30 mins followed by LPS induction measured after 4 hrs by ELISA method; assay type: functional, organism-based; settings: time 4.5 hrs
How it was run: (§1)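 C57BL/6 mice given inhibitor 25 mg/kg IP (vehicle DMSO) 30 min before IP LPS 1 mg/kg; after 4 h, peritoneal exudate and blood collected, plasma from centrifugation 1000g 15 min 4 °C; IL-1β measured by ELISA; mean ± SEM of three independent experiments.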

Mus musculus [9] = experiment: Antiinflammatory activity in LPS-induced C57BL/6 mouse assessed as reduction in IL-1beta production in plasma at 25 mg/kg, ip pretreated for 30 mins followed by LPS induction measured after 4 hrs by ELISA method; assay type: functional, organism-based; settings: time 4.5 hrs; how it was run: as §1
B16-F10 [10] = experiment: Antitumor activity against cytosolic luciferase-transfected mouse B16-F10 cells xenografted in C57BL/6 mouse assessed as tumor reduction at 25 mg/kg, ip administered thrice weekly measured after 14 days by bioluminescence assay; assay type: functional, organism-based; settings: time 14.0 day
How it was run: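 Female C57BL/6 mice aged 6–8 weeks inoculated subcutaneously with 1 × 10^6 B16-F10 cells stably expressing cytosolic luciferase. From day 5, IP dosing of 25 mg/kg thrice weekly, DMSO for controls, five mice per group. Imaging after IP D-luciferin 150 mg/kg under 2.5% isoflurane, read after 15 min. Caliper volume = π/6 × a × b². Tumors excised day 14.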

B16-F10 [11] = experiment: Effect on NLRP3 expression in cytosolic luciferase-transfected mouse B16-F10 cells xenografted in C57BL/6 mouse at 25 mg/kg, ip administered thrice weekly measured after 14 days by Western blot analysis; assay type: functional, organism-based; settings: time 14.0 day
How it was run: (§2)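 Tumors from luciferase-expressing B16-F10 grafts in C57BL/6 mice, dosed IP at 25 mg/kg thrice weekly (DMSO controls), were excised at endpoint and homogenized in sucrose/HEPES/IGEPAL lysis buffer. Lysates were western blotted and bands expressed as fold ratio over β-actin (n = 5).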

B16-F10 [12] = experiment: Effect on cleaved caspase-1 expression in cytosolic luciferase-transfected mouse B16-F10 cells xenografted in C57BL/6 mouse at 25 mg/kg, ip administered thrice weekly measured after 14 days by Western blot analysis; assay type: functional, organism-based; settings: time 14.0 day; how it was run: as §2
B16-F10 [13] = experiment: Effect on ASC expression in cytosolic luciferase-transfected mouse B16-F10 cells xenografted in C57BL/6 mouse at 25 mg/kg, ip administered thrice weekly measured after 14 days by Western blot analysis; assay type: functional, organism-based; settings: time 14.0 day; how it was run: as §2
B16-F10 [14] = experiment: Antiproliferative activity against LPS-treated mouse B16-F10 cells co-cultured with mouse peritoneal macrophages assessed as decrease in cell growth at 1 uM incubated for 30 mins followed by ATP stimulation for 1 hr measured after 48 hrs by cell counting method; assay type: functional, cell-based; settings: time 49.5 hrs
How it was run: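 Transwell co-culture (0.4 µm pores), 48 h: peritoneal macrophages from C57BL/6 mice (2 × 10^5, lower well) primed with LPS 1 µg/mL 2 h, then DMSO or compound 1 µM 30 min, then ATP 1 h; B16-F10 cells (2 × 10^3) in upper insert; tumor cells removed after 48 h and counted by image-based cytometer.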

[15] = Metabolic stability in human liver microsomes assessed as intrinsic clearance measured per mg protein at 1 uM measured upto 60 mins by LC-MS/MS analysis; assay type: ADME, Microsome; settings: read-out: CLH
How it was run: (§3)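 Pooled human or CD-1 male mouse liver microsomes at 0.5 mg/mL with test compound 1 µM in 50 mM phosphate pH 7.4 and 3 mM MgCl2, preincubated 10 min at 37 °C. Percent parent remaining vs 0 min measured by LC-MS/MS. Cli = k/microsomal conc. × 1000; mean ± SD, n = 2.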

[16] = Metabolic stability in mouse liver microsomes assessed as intrinsic clearance measured per mg protein at 1 uM measured upto 60 mins by LC-MS/MS analysis; assay type: ADME, Microsome; settings: read-out: CLH; how it was run: as §3
[17] = Metabolic stability in mouse liver microsomes assessed as half life measured per mg protein at 1 uM measured upto 60 mins by LC-MS/MS analysis; assay type: ADME, Microsome; how it was run: as §3
[18] = Half life in C57BL/6 mouse at 25 mg/kg, ip measured for 0.083 to 24 hrs by LC-MS/MS analysis; assay type: ADME, organism-based; settings: in vivo, time 0.083-24 hrs
How it was run: (§4)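 Female C57BL/6 mice, 8 weeks old, 25–30 g, given a single IP dose of 25 mg/kg. Sampling at 5 and 20 min and 1, 2, 3, 6, 8 and 24 h, 3 mice per timepoint; Li-heparin plasma from the cava vein. ACN/MeOH precipitation with diclofenac internal standard, then LC-MS/MS in ESI(−) MRM mode, range 1–2000 ng/mL. Noncompartmental analysis, linear trapezoidal AUC.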

[19] = Clast in C57BL/6 mouse at 25 mg/kg, ip measured for 0.083 to 24 hrs by LC-MS/MS analysis; assay type: ADME, organism-based; settings: in vivo, time 0.083-24 hrs; how it was run: as §4

microsomal CLint at 1 µM [15]: 45.8 µL/min/mg | microsomal CLint at 1 µM [16]: 4.8 µL/min/mg | half-life at 1 µM [17]: 4.8 h | half-life [18]: 9.5 h | Clast [19]: 67 ng/mL
Structure (SMILES): CC(C)[C@H](NS(=O)(=O)c1ccc([N+](=O)[O-])cc1)C(=O)Nc1c2c(cc3c1CCC3)CCC2
Activity (THP-1 [1]): Non-Toxic | Activity (THP-1 [2]): inactive | Activity (THP-1 [3]): inactive | Activity (THP-1 [4]): Active | Activity (THP-1 [5]): Active | Activity (BMDM [6]): inactive | Activity (BMDM [7]): inactive | Activity (Mus musculus [8]): Active | Activity (Mus musculus [9]): Active | Activity (B16-F10 [10]): Active | Activity (B16-F10 [11]): inactive | Activity (B16-F10 [12]): inactive | Activity (B16-F10 [13]): inactive | Activity (B16-F10 [14]): Active
